# Source: ChEMBL document CHEMBL4610084, “Antibacterial and ATP Synthesis Modulating Compounds from Salvia tingitana” (2020)
# Test system: Staphylococcus capitis
# Assay: Antibacterial activity against Methicillin-resistant Staphylococcus capitis MB71 after 24 hrs by microdilution assay
# Format: functional
# Conditions: MB71, 24 h
# Summary of the method: (§1)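 Broth microdilution MIC, run as in an earlier cited report. Strains are clinical isolates identified by standard methods and MALDI-TOF; E. faecalis MB19 and MB51 are Ligurian seawater isolates. Highest concentration tested was 128 μg/mL. MICs are given in μg/mL and μM, with oxacillin and vancomycin as reference antibiotics.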
row,SMILES,MIC [µM]
1,C=C[C@@](C)(O)CC[C@@H]1[C@@]2(C)CCCC(C)(C)[C@@H]2CC[C@@]1(C)O,104

# Test system: Staphylococcus hominis
# Assay: Antibacterial activity against Methicillin-resistant Staphylococcus hominis MB124 after 24 hrs by microdilution assay
# Format: functional
# Conditions: MB124, 24 h
# Summary of the method: as §1
row,SMILES,MIC [µM]
1,C=C[C@@](C)(O)CC[C@@H]1[C@@]2(C)CCCC(C)(C)[C@@H]2CC[C@@]1(C)O,104

# Test system: Enterococcus gallinarum
# Assay: Antibacterial activity against Vancomycin resistant Enterococcus gallinarum MB111 after 24 hrs by microdilution assay
# Format: functional
# Conditions: MB111, 24 h
# Summary of the method: as §1
row,SMILES,MIC [µM]
1,C=C[C@@](C)(O)CC[C@@H]1[C@@]2(C)CCCC(C)(C)[C@@H]2CC[C@@]1(C)O,207

# Test system: Enterococcus faecium
# Assay: Bacteriostatic activity against Enterococcus faecium MB152 assessed as ratio of reduction in bacterial growth by measuring order of magnitude at 4 times MIC by time kill assay
# Format: functional
# Conditions: not given
# Summary of the method: (§2)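 Time-kill curves: viable cell counts of susceptible strains recorded with or without compound at 4 × MIC.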
row,SMILES,Ratio
1,C=C[C@@](C)(O)CC[C@@H]1[C@@]2(C)CCCC(C)(C)[C@@H]2CC[C@@]1(C)O,1 - 2

# Test system: Staphylococcus lugdunensis
# Assay: Antibacterial activity against Staphylococcus lugdunensis MB96 after 24 hrs by microdilution assay
# Format: functional
# Conditions: MB96, 24 h
# Summary of the method: (§3)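 Broth microdilution MIC against clinical or seawater-isolated strains (identified by standard procedures and MALDI-TOF), with compound solutions and testing as in earlier work. MIC reported in μg/mL and μM.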
row,SMILES,MIC [µM]
1,C=C[C@@](C)(O)CC[C@@H]1[C@@]2(C)CCCC(C)(C)[C@@H]2CC[C@@]1(C)O,104

# Test system: Enterococcus faecalis
# Assay: Antibacterial activity against Vancomycin resistant Enterococcus faecalis MB1 after 24 hrs by microdilution assay
# Format: functional
# Conditions: MB1, 24 h
# Summary of the method: as §1
row,SMILES,MIC [µM]
1,C=C[C@@](C)(O)CC[C@@H]1[C@@]2(C)CCCC(C)(C)[C@@H]2CC[C@@]1(C)O,104

# Test system: Enterococcus avium
# Assay: Antibacterial activity against Enterococcus avium MB119 after 24 hrs by microdilution assay
# Format: functional
# Conditions: MB119, 24 h
# Summary of the method: as §3
row,SMILES,MIC [µM]
1,C=C[C@@](C)(O)CC[C@@H]1[C@@]2(C)CCCC(C)(C)[C@@H]2CC[C@@]1(C)O,207

# Test system: Staphylococcus warneri
# Assay: Antibacterial activity against Methicillin-resistant Staphylococcus warneri MB74 after 24 hrs by microdilution assay
# Format: functional
# Conditions: MB74, 24 h
# Summary of the method: as §1
row,SMILES,MIC [µM]
1,C=C[C@@](C)(O)CC[C@@H]1[C@@]2(C)CCCC(C)(C)[C@@H]2CC[C@@]1(C)O,104

# Test system: Staphylococcus saprophyticus
# Assay: Antibacterial activity against Staphylococcus saprophyticus MB41 after 24 hrs by microdilution assay
# Format: functional
# Conditions: MB41, 24 h
# Summary of the method: as §3
row,SMILES,MIC [µM]
1,C=C[C@@](C)(O)CC[C@@H]1[C@@]2(C)CCCC(C)(C)[C@@H]2CC[C@@]1(C)O,104

# Test system: Staphylococcus simulans
# Assay: Antibacterial activity against Staphylococcus simulans MB94 after 24 hrs by microdilution assay
# Format: functional
# Conditions: MB94, 24 h
# Summary of the method: as §3
row,SMILES,MIC [µM]
1,C=C[C@@](C)(O)CC[C@@H]1[C@@]2(C)CCCC(C)(C)[C@@H]2CC[C@@]1(C)O,207

# Test system: Staphylococcus epidermidis
# Assay: Antibacterial activity against Methicillin-resistant Staphylococcus epidermidis MB169 after 24 hrs by microdilution assay
# Format: functional
# Conditions: MB169, 24 h
# Summary of the method: as §1
row,SMILES,MIC [µM]
1,C=C[C@@](C)(O)CC[C@@H]1[C@@]2(C)CCCC(C)(C)[C@@H]2CC[C@@]1(C)O,207

# Test system: Enterococcus faecium
# Assay: Antibacterial activity against Enterococcus faecium MB2 after 24 hrs by microdilution assay
# Format: functional
# Conditions: MB2, 24 h
# Summary of the method: as §3
row,SMILES,MIC [µM]
1,C=C[C@@](C)(O)CC[C@@H]1[C@@]2(C)CCCC(C)(C)[C@@H]2CC[C@@]1(C)O,104

# Test system: Staphylococcus aureus
# Assay: Antibacterial activity against Methicillin-resistant Staphylococcus aureus MB18 after 24 hrs by microdilution assay
# Format: functional
# Conditions: MB18, 24 h
# Summary of the method: as §1
row,SMILES,MIC [µM]
1,C=C[C@@](C)(O)CC[C@@H]1[C@@]2(C)CCCC(C)(C)[C@@H]2CC[C@@]1(C)O,104

# Test system: Enterococcus durans
# Assay: Antibacterial activity against Enterococcus durans MB113 after 24 hrs by microdilution assay
# Format: functional
# Conditions: MB113, 24 h
# Summary of the method: as §3
row,SMILES,MIC [µM]
1,C=C[C@@](C)(O)CC[C@@H]1[C@@]2(C)CCCC(C)(C)[C@@H]2CC[C@@]1(C)O,104

# Test system: Staphylococcus aureus
# Assay: Bacteriostatic activity against Methicillin-resistant Staphylococcus aureus MB18 assessed as ratio of reduction in bacterial growth at 4 times MIC by time kill assay
# Format: functional
# Conditions: not given
row,SMILES,Ratio
1,C=C[C@@](C)(O)CC[C@@H]1[C@@]2(C)CCCC(C)(C)[C@@H]2CC[C@@]1(C)O,1 - 2

# Test system: Enterococcus faecalis
# Assay: Antibacterial activity against Vancomycin resistant Enterococcus faecalis MB19 after 24 hrs by microdilution assay
# Format: functional
# Conditions: MB19, 24 h
# Summary of the method: as §1
row,SMILES,MIC [µM]
1,C=C[C@@](C)(O)CC[C@@H]1[C@@]2(C)CCCC(C)(C)[C@@H]2CC[C@@]1(C)O,104

# Test system: Enterococcus faecalis
# Assay: Antibacterial activity against Vancomycin resistant Enterococcus faecalis MB51 after 24 hrs by microdilution assay
# Format: functional
# Conditions: MB51, 24 h
# Summary of the method: as §1
row,SMILES,MIC [µM]
1,C=C[C@@](C)(O)CC[C@@H]1[C@@]2(C)CCCC(C)(C)[C@@H]2CC[C@@]1(C)O,207

# Test system: Enterococcus faecium
# Assay: Antibacterial activity against Enterococcus faecium MB152 after 24 hrs by microdilution assay
# Format: functional
# Conditions: MB152, 24 h
# Summary of the method: as §3
row,SMILES,MIC [µM]
1,C=C[C@@](C)(O)CC[C@@H]1[C@@]2(C)CCCC(C)(C)[C@@H]2CC[C@@]1(C)O,207

# Organism: Bos taurus
# Assay: Modulation of ATP synthase in bovine rod outer segments assessed as inhibition of ATP production at 80 ug/ml in presence of Ap5A adenylate kinase inhibitor by luciferin/luciferase chemiluminescent method relative to control
# Conditions: not given
# Summary of the method: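 Bovine rod OS (5 μg) preincubated 5 min at 37 °C in Tris/HCl pH 7.4 with KCl, EGTA, MgCl2, 0.6 mM ouabain, 0.25 mM Ap5A, 5 mM KH2PO4, 20 mM succinate, 0.35 mM NADH and ampicillin. Synthesis started with 0.1 mM ADP and stopped with perchloric acid. ATP read by luciferin/luciferase luminescence. Samples at 80 μg/mL; 30 μM resveratrol as positive control. Triplicates, ANOVA/Bonferroni.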
row,SMILES,inhibition [%]
1,C=C[C@@](C)(O)CC[C@@H]1[C@@]2(C)CCCC(C)(C)[C@@H]2CC[C@@]1(C)O,70

# Test system: Enterococcus faecalis
# Assay: Antibacterial activity against Enterococcus faecalis MB76 after 24 hrs by microdilution assay
# Format: functional
# Conditions: MB76, 24 h
# Summary of the method: as §1
row,SMILES,MIC [µM]
1,C=C[C@@](C)(O)CC[C@@H]1[C@@]2(C)CCCC(C)(C)[C@@H]2CC[C@@]1(C)O,207

# Test system: Enterococcus faecalis
# Assay: Bacteriostatic activity against Enterococcus faecalis MB1 assessed as ratio of reduction in bacterial growth at 4 times MIC by time kill assay
# Format: functional
# Conditions: not given
# Summary of the method: as §2
row,SMILES,Ratio
1,C=C[C@@](C)(O)CC[C@@H]1[C@@]2(C)CCCC(C)(C)[C@@H]2CC[C@@]1(C)O,1 - 2

# Test system: Staphylococcus epidermidis
# Assay: Antibacterial activity against Methicillin-resistant Staphylococcus epidermidis MB165 after 24 hrs by microdilution assay
# Format: functional
# Conditions: MB165, 24 h
# Summary of the method: as §1
row,SMILES,MIC [µM]
1,C=C[C@@](C)(O)CC[C@@H]1[C@@]2(C)CCCC(C)(C)[C@@H]2CC[C@@]1(C)O,207

# Test system: Enterococcus faecium
# Assay: Antibacterial activity against Enterococcus faecium MB3 after 24 hrs by microdilution assay
# Format: functional
# Conditions: MB3, 24 h
# Summary of the method: as §3
row,SMILES,MIC [µM]
1,C=C[C@@](C)(O)CC[C@@H]1[C@@]2(C)CCCC(C)(C)[C@@H]2CC[C@@]1(C)O,104

# Test system: Staphylococcus epidermidis
# Assay: Bacteriostatic activity against Staphylococcus epidermidis MB165 assessed as ratio of reduction in bacterial growth at 4 times MIC by time kill assay
# Format: functional
# Conditions: not given
# Summary of the method: as §2
row,SMILES,Ratio
1,C=C[C@@](C)(O)CC[C@@H]1[C@@]2(C)CCCC(C)(C)[C@@H]2CC[C@@]1(C)O,1 - 2

# Test system: Staphylococcus aureus
# Assay: Antibacterial activity against Methicillin-resistant Staphylococcus aureus MB188 after 24 hrs by microdilution assay
# Format: functional
# Conditions: MB188, 24 h
# Summary of the method: as §1
row,SMILES,MIC [µM]
1,C=C[C@@](C)(O)CC[C@@H]1[C@@]2(C)CCCC(C)(C)[C@@H]2CC[C@@]1(C)O,104

# Test system: Enterococcus casseliflavus
# Assay: Antibacterial activity against Vancomycin resistant Enterococcus casseliflavus MB159 after 24 hrs by microdilution assay
# Format: functional
# Conditions: MB159, 24 h
# Summary of the method: as §1
row,SMILES,MIC [µM]
1,C=C[C@@](C)(O)CC[C@@H]1[C@@]2(C)CCCC(C)(C)[C@@H]2CC[C@@]1(C)O,207

# Test system: Staphylococcus haemolyticus
# Assay: Antibacterial activity against Methicillin-resistant Staphylococcus haemolyticus MB115 after 24 hrs by microdilution assay
# Format: functional
# Conditions: MB115, 24 h
# Summary of the method: as §1
row,SMILES,MIC [µM]
1,C=C[C@@](C)(O)CC[C@@H]1[C@@]2(C)CCCC(C)(C)[C@@H]2CC[C@@]1(C)O,207
